Results from ChEMBL document CHEMBL1124575, “Water-soluble third generation antitumor platinum complexes, [2,2-bis (aminomethyl)-1,3-propanediol-N,N']-[1,1-cyclobutanedicarboxylato (2-)-O,O']platinum(II) and [1,1-cyclobutanedicarboxylato(2-)-O,O'] [tetrahydro-4H-pyran-4,4-dimethanamine-N,N']platinum(II)” (J Med Chem, 1989).
The source made the active and inactive calls. The rule behind the calls is not given here.

Key:
L1210 [1] = experiment: Antitumor activity against murine tumor cells L1210 in BDF1 mice administered 100 mg/kg intraperitoneally on days 1,5, and 9 relative to tumor inoculation; assay type: functional, organism-based; set-up: dose 100 mg/kg; details: Mus musculus, at 100 mg/kg
Summary of the method: (§1)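 L1210, cisplatin-resistant L1210 and P388 leukemias implanted in BDF1 mice and maintained per National Cancer Institute protocols. Drug given ip on days 1, 5 and 9 after inoculation, with 30-day observation. The end point is % ILS versus controls, with >25% needed for activity. Reduction of ILS or body weight by >15% is rated toxic.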

Colon 26 [2] = experiment: Antitumor activity against murine tumor cells Colon 26 in BALB / C mice administered 50 mg/Kg intraperitoneally on days 1,5, and 9 relative to tumor inoculation; assay type: functional, cell-based; details: Mus musculus
Summary of the method: (§2)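 Colon 26 carcinoma grown in Balb/C mice following National Cancer Institute protocols. Intraperitoneal dosing on days 1, 5 and 9 after tumor inoculation, with survival followed for 30 days. Activity is scored as % ILS over control mice, and ILS >25% is required. Toxicity is a >15% drop in ILS or body weight versus controls.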

L1210 [3] = experiment: Antitumor activity against murine tumor cells L1210 cisplatin resistant leukemia in BDF1 mice administered mg/Kg intraperitoneally on days 1,5, and 9 relative to tumor inoculation; Inactive; assay type: functional; details: Mus musculus; summary of the method: as §1
P388 [4] = experiment: Antitumor activity against murine tumor cells, P388 in BDF1 mice administered 100 mg/kg intraperitoneally on days 1,5, and 9 relative to tumor inoculation; assay type: functional, organism-based; set-up: dose 100 mg/kg; details: Mus musculus, at 100 mg/kg; summary of the method: as §1
MX1 [5] = experiment: Percent tumor weight inhibition (TWI) in athymic mice at an optimal dose of 50 mg/kg in breast MX-1 cells; assay type: functional, organism-based; set-up: dose 50 mg/kg; details: Mus musculus
Mus musculus [6] = experiment: Percent tumor weight inhibition (TWI) in athymic mice at an optimal dose of 50 mg/kg in […] cells; assay type: functional, organism-based; set-up: dose 50 mg/kg
B16 [7] = experiment: Antitumor activity against murine tumor cells B16 in C57BC mice administered 12.5 mg/Kg intraperitoneally on days 1-9 relative to tumor inoculation; assay type: functional; details: Mus musculus
Summary of the method: (§3)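 B16 melanoma in C57BC/6 mice, propagated per National Cancer Institute protocols. Drug given ip daily on days 1-9 after tumor inoculation, with observation for 60 days. Read-out is % increase in life span (ILS) over controls. ILS >25% counts as active. Treatment cutting ILS or body weight by >15% versus controls is rated toxic.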

L1210 [8] = experiment: Antitumor activity against murine tumor cells L1210 in BDF1 mice administered 6.2 mg/kg intraperitoneally on days 1,5, and 9 relative to tumor inoculation; assay type: functional, organism-based; set-up: dose 6.2 mg/kg; details: Mus musculus, at 6.2 mg/kg; summary of the method: as §1
MX1 [9] = experiment: Percent tumor weight inhibition (TWI) in athymic mice at an optimal dose of 3 mg/kg in breast MX-1 cells; assay type: functional, organism-based; set-up: dose 3 mg/kg; details: Mus musculus
P388 [10] = experiment: Antitumor activity against murine tumor cells, P388 in BDF1 mice administered 3 mg/kg intraperitoneally on days 1,5, and 9 relative to tumor inoculation; assay type: functional, organism-based; set-up: dose 3 mg/kg; details: Mus musculus, at 3 mg/kg; summary of the method: as §1
Colon 26 [11] = experiment: Antitumor activity against murine tumor cells Colon 26 in BALB / C mice administered 1 mg/Kg intraperitoneally on days 1,5, and 9 relative to tumor inoculation; assay type: functional; details: Mus musculus; summary of the method: as §2
Mus musculus [12] = experiment: Percent tumor weight inhibition (TWI) in athymic mice at an optimal dose of 3 mg/kg in […] cells; assay type: functional, organism-based; set-up: dose 3 mg/kg
L1210 [13] = experiment: Antitumor activity against murine tumor cells L1210 cisplatin resistant leukemia in BDF1 mice administered mg/Kg intraperitoneally on days 1,5, and 9 relative to tumor inoculation; In active; assay type: functional; details: Mus musculus; summary of the method: as §1
B16 [14] = experiment: Antitumor activity against murine tumor cells B16 in C57BC mice administered 0.4 mg/kg intraperitoneally on days 1-9 relative to tumor inoculation; assay type: functional, organism-based; set-up: dose 0.4 mg/kg; details: Mus musculus, at 0.4 mg/kg; summary of the method: as §3
[15] = Solubility in water; assay type: physicochemical; details: buffer
L1210 [16] = experiment: Antitumor activity against murine tumor cells L1210 in BDF1 mice administered 3.1 mg/kg intraperitoneally on days 1,5, and 9 relative to tumor inoculation; assay type: functional, organism-based; set-up: dose 3.1 mg/kg; details: Mus musculus, at 3.1 mg/kg; summary of the method: as §1
P388 [17] = experiment: Antitumor activity against murine tumor cells, P388 in BDF1 mice administered 3.2 mg/Kg intraperitoneally on days 1,5, and 9 relative to tumor inoculation; assay type: functional; details: Mus musculus; summary of the method: as §1
M5076 = experiment: Antitumor activity against murine tumor cells M5076 in BDF1 mice administered 3 mg/Kg intraperitoneally on days 1,5, and 9 relative to tumor inoculation; assay type: functional; details: Mus musculus
Colon 26 [18] = experiment: Antitumor activity against murine tumor cells Colon 26 in BALB / C mice administered 3.1 mg/Kg intraperitoneally on days 1,5, and 9 relative to tumor inoculation; assay type: functional; details: Mus musculus; summary of the method: as §2
P388 [19] = experiment: Antitumor activity against murine tumor cells, P388 in BDF1 mice administered 6.2 mg/Kg intraperitoneally on days 1,5, and 9 relative to tumor inoculation; assay type: functional; details: Mus musculus; summary of the method: as §1
B16 [20] = experiment: Antitumor activity against murine tumor cells B16 in C57BC mice administered 0.4 mg/Kg intraperitoneally on days 1-9 relative to tumor inoculation; assay type: functional; details: Mus musculus; summary of the method: as §3
B16 [21] = experiment: Antitumor activity against murine tumor cells B16 in C57BC mice administered 0.2 mg/Kg intraperitoneally on days 1-9 relative to tumor inoculation; assay type: functional; details: Mus musculus; summary of the method: as §3
B16 [22] = experiment: Antitumor activity against murine tumor cells B16 in C57BC mice administered 1.5 mg/Kg intraperitoneally on days 1-9 relative to tumor inoculation; assay type: functional; details: Mus musculus; summary of the method: as §3
Colon 26 [23] = experiment: Antitumor activity against murine tumor cells Colon 26 in BALB / C mice administered 0.8 mg/Kg intraperitoneally on days 1,5, and 9 relative to tumor inoculation; assay type: functional; details: Mus musculus; summary of the method: as §2
L1210 [24] = experiment: Antitumor activity against murine tumor cells L1210 in BDF1 mice administered 1.5 mg/kg intraperitoneally on days 1,5, and 9 relative to tumor inoculation; assay type: functional, organism-based; set-up: dose 1.5 mg/kg; details: Mus musculus, at 1.5 mg/kg; summary of the method: as §1
B16 [25] = experiment: Antitumor activity against murine tumor cells B16 in C57BC mice administered 6 mg/kg intraperitoneally on days 1-9 relative to tumor inoculation; assay type: functional, organism-based; set-up: dose 6 mg/kg; details: Mus musculus, at 6 mg/kg; summary of the method: as §3

CARBOPLATIN
Increase (L1210 [1]): 35%
Increase (Colon 26 [2]): 85%
Increase (L1210 [3]): inactive
Increase (P388 [4]): 144%
TWI (MX1 [5]): 90%
TWI (Mus musculus [6]): 200%
Increase (B16 [7]): 43%

CISPLATIN
Increase (L1210 [8]): 96%
TWI (MX1 [9]): 86%
Increase (P388 [10]): 140%
Increase (Colon 26 [11]): 47%
TWI (Mus musculus [12]): 200%
Increase (L1210 [13]): inactive
Increase (B16 [14]): 36%

cis-Diamminedichloroplatinum (II) complex [listing 1 of 3 here]
S [15]: 0.3 mg/mL

cis-Diamminedichloroplatinum (II) complex [listing 2 of 3 here]
S [15]: 1 mg/mL

cis-Diamminedichloroplatinum (II) complex [listing 3 of 3 here]
Increase (L1210 [8]): 50%
Increase (L1210 [16]): 39%
Increase (P388 [17]): 173%
Increase (M5076): 128%
Increase (Colon 26 [18]): 59%
Increase (P388 [19]): 136%
Increase (B16 [20]): 43%
Increase (B16 [21]): 43%
Increase (B16 [22]): 36%
Increase (Colon 26 [23]): 39%
Increase (L1210 [24]): 38%
Increase (B16 [25]): 53%
